# According to ChEMBL document CHEMBL1212700, “Small-molecule aggregates inhibit amyloid polymerization” (Nat Chem Biol, 2008):
# The source made the active and inactive calls. The rule behind the calls is not given here.
# Legend:
# [1] = Inhibition of Beta-lactamase at 4 uM by nitrocefin hydrolysis assay
# [2] = biological target: T1, Eukaryotic peptide chain release factor GTP-binding subunit (Saccharomyces cerevisiae) (UniProt P05453); experiment: Inhibition of polyhistidine tagged yeast prion protein Sup35 expressed in Escherichia coli BL21 (DE3) assessed as inhibition of amyloid polymerization at 5 uM by thioflavin T fluorescence assay relative to untreated control
# T1 sequence (whole entry): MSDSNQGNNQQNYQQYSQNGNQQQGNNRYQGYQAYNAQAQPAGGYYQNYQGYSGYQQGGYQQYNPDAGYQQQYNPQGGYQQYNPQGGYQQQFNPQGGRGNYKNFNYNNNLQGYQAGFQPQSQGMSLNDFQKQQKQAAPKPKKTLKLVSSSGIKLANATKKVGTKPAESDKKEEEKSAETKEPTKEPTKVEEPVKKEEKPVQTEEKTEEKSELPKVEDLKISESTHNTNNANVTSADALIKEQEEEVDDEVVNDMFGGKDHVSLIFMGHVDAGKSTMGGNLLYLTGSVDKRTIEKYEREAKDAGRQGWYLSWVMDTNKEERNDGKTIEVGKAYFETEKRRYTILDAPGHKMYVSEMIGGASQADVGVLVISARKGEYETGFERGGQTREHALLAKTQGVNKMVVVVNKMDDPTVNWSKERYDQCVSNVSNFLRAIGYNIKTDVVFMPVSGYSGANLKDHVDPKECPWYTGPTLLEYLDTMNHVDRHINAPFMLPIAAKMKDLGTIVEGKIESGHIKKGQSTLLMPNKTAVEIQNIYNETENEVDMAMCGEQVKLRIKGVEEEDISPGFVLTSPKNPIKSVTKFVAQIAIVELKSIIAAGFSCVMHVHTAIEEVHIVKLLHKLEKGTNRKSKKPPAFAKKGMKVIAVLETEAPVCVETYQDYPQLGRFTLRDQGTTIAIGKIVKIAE
# In short: (§1)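 Sup35 fibrillization followed by thioflavin T fluorescence in seeded and unseeded polymerization reactions. For BSA lines, BSA added from a 20 mg ml−1 solution to a final 5 mg ml−1. Inhibition is relative to untreated reactions.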
# Mus musculus [3] = species: Mus musculus; conditions: at 50 µM
# [4] = Inhibition of Beta-lactamase at 4 uM in presence of 0.01% Triton X-100 by nitrocefin hydrolysis assay
# [5] = biological target: T1, Eukaryotic peptide chain release factor GTP-binding subunit (Saccharomyces cerevisiae); experiment: Inhibition of polyhistidine tagged yeast prion protein Sup35 expressed in Escherichia coli BL21 (DE3) assessed as inhibition of amyloid polymerization at 5 uM in presence of 5 mg/ml BSA by thioflavin T fluorescence assay relative to untreated control; in short: as §1
# [6] = biological target: T1, Eukaryotic peptide chain release factor GTP-binding subunit (Saccharomyces cerevisiae); experiment: Inhibition of yeast prion protein Sup35 infection of PSI yeast spheroplast cells at 200 uM
# In short: (§2)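 Yeast made infection-competent by enzymatic digestion of the cell wall, then exposed to Sup35 prion with compound; infectivity scored. EC50 derived from a 40–200 μM concentration series.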
# [7] = Inhibition of Beta-lactamase at 50 uM in presence of 0.01% Triton X-100 by nitrocefin hydrolysis assay
# [8] = biological target: T1, Eukaryotic peptide chain release factor GTP-binding subunit (Saccharomyces cerevisiae); conditions: at 50 µM
# [9] = biological target: T1, Eukaryotic peptide chain release factor GTP-binding subunit (Saccharomyces cerevisiae); conditions: at 50 µM; remark: listed apart in the source
# Mus musculus [10] = species: Mus musculus; experiment: Inhibition of mouse prion protein (89-230) assessed as inhibition of amyloid polymerization at 25 uM by thioflavin T fluorescence assay relative to untreated control
# In short: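 Mouse prion protein (recMoPrP) fibrillization monitored by thioflavin T fluorescence; reactions contained 3 M urea.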
# [11] = Inhibition of Beta-lactamase at 50 uM by nitrocefin hydrolysis assay
# [12] = Inhibition of Beta-lactamase at 25 uM by nitrocefin hydrolysis assay
# [13] = Inhibition of Beta-lactamase at 25 uM in presence of 0.01% Triton X-100 by nitrocefin hydrolysis assay
# [14] = biological target: T2, Eukaryotic peptide chain release factor GTP-binding subunit (Saccharomyces cerevisiae, UniProt P05453); experiment: Inhibition of polyhistidine tagged yeast prion protein Sup35 expressed in Escherichia coli BL21 (DE3) assessed as inhibition of amyloid polymerization by thioflavin T fluorescence assay relative to untreated control; in short: as §1
# T2 sequence (P05453 whole entry): T1 sequence (whole entry)
# [15] = biological target: T1, Eukaryotic peptide chain release factor GTP-binding subunit (Saccharomyces cerevisiae); experiment: Inhibition of polyhistidine tagged yeast prion protein Sup35 expressed in Escherichia coli BL21 (DE3) assessed as coating of prion protein with […] particles at 100 uM by transmission electron microscopy
# In short: (§3)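 Preformed fibres (recMoPrP at 50 μM compound, Sup35 at 100 μM compound) were mixed with compound, then examined by transmission electron microscopy for colloidal particles coating the fibres.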
# [16] = biological target: T1, Eukaryotic peptide chain release factor GTP-binding subunit (Saccharomyces cerevisiae); experiment: Inhibition of polyhistidine tagged yeast prion protein Sup35 expressed in Escherichia coli BL21 (DE3) assessed as inhibition of fiber formation at 100 uM by transmission electron microscopy
# In short: (§4)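 Transmission electron microscopy of recMoPrP (50 μM compound) or Sup35 (100 μM compound) polymerized in the presence of compound, scored for fibre formation.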
# [17] = biological target: T1, Eukaryotic peptide chain release factor GTP-binding subunit (Saccharomyces cerevisiae); experiment: Inhibition of polyhistidine tagged yeast prion protein Sup35 expressed in Escherichia coli BL21 (DE3) assessed as inhibition of amyloid polymerization at 30 uM by thioflavin T fluorescence assay relative to untreated control; in short: as §1
# [18] = biological target: T1, Eukaryotic peptide chain release factor GTP-binding subunit (Saccharomyces cerevisiae); experiment: Inhibition of polyhistidine tagged yeast prion protein Sup35 expressed in Escherichia coli BL21 (DE3) assessed as inhibition of amyloid polymerization at 30 uM in presence of 5 mg/ml BSA by thioflavin T fluorescence assay relative to untreated control; in short: as §1
# [19] = Inhibition of dynamic light scattering at 20 uM by thioflavin T fluorescence assay relative to untreated control; format: physicochemical
# In short: (§5)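 Sup35 polymerization followed by dynamic light scattering rather than ThT fluorescence, as a control for spectroscopic interference; percent inhibition of the DLS signal.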
# [20] = Inhibition of dynamic light scattering at 2 uM by thioflavin T fluorescence assay relative to untreated control; format: physicochemical; in short: as §5
# Mus musculus [21] = species: Mus musculus; experiment: Inhibition of mouse prion protein (89-230) assessed as assessed as inhibition of fiber formation at 50 uM by transmission electron microscopy; in short: as §4
# Mus musculus [22] = species: Mus musculus; experiment: Inhibition of mouse prion protein (89-230) assessed as assessed as coating of prion protein with […] particles at 50 uM by transmission electron microscopy; in short: as §3
# [23] = Inhibition of Beta-lactamase at 30 uM in presence of 0.01% Triton X-100 by nitrocefin hydrolysis assay
# [24] = Inhibition of Beta-lactamase at 30 uM by nitrocefin hydrolysis assay
# [25] = Inhibition of Beta-lactamase at 35 uM in presence of 0.01% Triton X-100 by nitrocefin hydrolysis assay
# [26] = Inhibition of Beta-lactamase at 35 uM by nitrocefin hydrolysis assay
# [27] = biological target: T1, Eukaryotic peptide chain release factor GTP-binding subunit (Saccharomyces cerevisiae); experiment: Inhibition of polyhistidine tagged yeast prion protein Sup35 expressed in Escherichia coli BL21 (DE3) assessed as inhibition of amyloid polymerization preincubation of seed fibers and compound for 5 mins at 100 uM by thioflavin T fluorescence assay relative to untreated control
# [28] = biological target: T1, Eukaryotic peptide chain release factor GTP-binding subunit (Saccharomyces cerevisiae); experiment: Inhibition of yeast prion protein Sup35 infection of PSI yeast spheroplast cells at 100 uM; in short: as §2
# [29] = biological target: T1, Eukaryotic peptide chain release factor GTP-binding subunit (Saccharomyces cerevisiae); experiment: Inhibition of polyhistidine tagged yeast prion protein Sup35 expressed in Escherichia coli BL21 (DE3) assessed as inhibition of amyloid polymerization at 100 uM by thioflavin T fluorescence assay relative to untreated control; in short: as §1
# [30] = Inhibition of dynamic light scattering at 25 uM by thioflavin T fluorescence assay relative to untreated control; format: physicochemical
# In short: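 Sup35 fibrillization was tracked by dynamic light scattering, which served as a check against spectroscopic interference in the thioflavin T fluorescence read-out. Inhibition was scored against the reaction without compound.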
# Saccharomyces cerevisiae = experiment: Toxicity in PSI yeast spheroplast cells infected with yeast prion protein Sup35; format: organism-based
# [31] = biological target: T1, Eukaryotic peptide chain release factor GTP-binding subunit (Saccharomyces cerevisiae); experiment: Inhibition of polyhistidine tagged yeast prion protein Sup35 expressed in Escherichia coli BL21 (DE3) assessed as inhibition of amyloid polymerization at 50 uM in presence of 1% seed fibres by thioflavin T fluorescence assay relative to untreated control
# In short: (§6)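 Seeded Sup35 polymerization read by thioflavin T fluorescence, with seed at 0.5%, 1% or 5% and compound at fixed 50 μM. Preincubation line: 5-min preincubation before polymerization.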
# [32] = biological target: T1, Eukaryotic peptide chain release factor GTP-binding subunit (Saccharomyces cerevisiae); experiment: Inhibition of polyhistidine tagged yeast prion protein Sup35 expressed in Escherichia coli BL21 (DE3) assessed as inhibition of amyloid polymerization at 50 uM in presence of 0.5% seed fibres by thioflavin T fluorescence assay relative to untreated control; in short: as §6
# [33] = biological target: T1, Eukaryotic peptide chain release factor GTP-binding subunit (Saccharomyces cerevisiae); experiment: Inhibition of polyhistidine tagged yeast prion protein Sup35 expressed in Escherichia coli BL21 (DE3) assessed as inhibition of amyloid polymerization at 50 uM in presence of 5% seed fibres by thioflavin T fluorescence assay relative to untreated control; in short: as §6
# [34] = biological target: T1, Eukaryotic peptide chain release factor GTP-binding subunit (Saccharomyces cerevisiae); experiment: Inhibition of polyhistidine tagged yeast prion protein Sup35 expressed in Escherichia coli BL21 (DE3) assessed as inhibition of amyloid polymerization at 10 uM in presence of 5 mg/ml BSA by thioflavin T fluorescence assay relative to untreated control; in short: as §1
# [35] = biological target: T1, Eukaryotic peptide chain release factor GTP-binding subunit (Saccharomyces cerevisiae); experiment: Inhibition of polyhistidine tagged yeast prion protein Sup35 expressed in Escherichia coli BL21 (DE3) assessed as inhibition of amyloid polymerization at 10 uM by thioflavin T fluorescence assay relative to untreated control; in short: as §1
structure (smiles),measurement,setting,value
Nc1c(/N=N/c2ccc(-c3ccc(/N=N/c4cc(S(=O)(=O)O)c5ccccc5c4N)cc3)cc2)cc(S(=O)(=O)O)c2ccccc12,inhibition,[1],92%
same,inhibition,[2],100%
same,inhibition,Mus musculus [3],100%
same,inhibition,[4],20%
same,inhibition,[5],100%
O=C1NC(=O)c2cc(Nc3ccccc3)c(Nc3ccccc3)cc21,inhibition,[6],Active
same,inhibition,[7],0.7%
same,inhibition,[8],87.1%
same,inhibition,[9],44.7%
same,inhibition,Mus musculus [10],73.6%
same,inhibition,[11],97%
Oc1c(I)cc(Cl)c2cccnc12,inhibition,[12],51.6%
same,inhibition,Mus musculus [3],0%
same,inhibition,[8],54.7%
same,inhibition,[9],0%
same,inhibition,[13],6.4%
O=C1C(I)=CC(=C(c2ccccc2C(=O)O)C2C=C(I)C(=O)C(I)=C2)C=C1I [TERAIODOPHENOLPHATHALIN],IC50,[14],2.5 µM
same,inhibition,[15],Active
same,inhibition,[6],Active
same,inhibition,[16],Active
same,inhibition,Mus musculus [3],0%
same,inhibition,[17],99.3%
same,inhibition,[18],6.8%
same,inhibition (INH),[19],99%
same,inhibition (INH),[20],30%
CC(=O)c1c(O)c(C)c(O)c(Cc2c(O)c3c(c(C(=O)/C=C/c4ccccc4)c2O)OC(C)(C)C=C3)c1O,inhibition,Mus musculus [21],Active
same,inhibition,[6],Active
same,inhibition,[17],99.4%
same,inhibition,[18],40.5%
same,inhibition,Mus musculus [22],Active
same,inhibition,Mus musculus [10],71.1%
CCN(CC)CC(=O)Nc1c(C)cccc1C,inhibition,[6],Active
same,inhibition,[8],1.1%
same,inhibition,[9],0%
same,inhibition,Mus musculus [10],0%
O=c1cc(-c2ccccc2)oc2cc(O)c(O)c(O)c12,inhibition,[6],Active
same,inhibition,Mus musculus [3],34.3%
same,inhibition,[8],95.4%
same,inhibition,[9],17.6%
same,inhibition,[23],0%
same,inhibition,[24],51.8%
Cc1cc(/N=N/c2ccc(-c3ccc(/N=N/c4cc(C)c(O)c(C(=O)O)c4)cc3)cc2)c(C(=O)O)cc1O,inhibition,[25],0%
same,inhibition,[26],50%
Clc1ccc(CSC(Cn2ccnc2)c2ccc(Cl)cc2Cl)cc1 (stereo not given),inhibition,Mus musculus [3],100%
same,inhibition,[8],75.5%
same,inhibition,[9],10.1%
COC(=O)C1=C(C)NC(C)=C(C(=O)OCCN(C)Cc2ccccc2)C1c1cccc([N+](=O)[O-])c1 (stereo not given),inhibition,[27],88%
same,inhibition,[28],50%
same,inhibition,[6],Active
same,inhibition,Mus musculus [3],22.7%
same,inhibition,[29],55%
same,inhibition,[8],61.5%
same,inhibition,[9],0%
Clc1ccccc1C(c1ccccc1)(c1ccccc1)n1ccnc1 [CLOTRIMAZOLE],inhibition,[27],94%
same,inhibition (INH),[30],98%
same,Activity,Saccharomyces cerevisiae,Toxic
same,inhibition,[31],95%
same,inhibition,[32],99%
same,inhibition,[29],79%
same,inhibition,[33],30%
same,inhibition,[8],62.7%
same,inhibition,[9],5.6%
same,inhibition,Mus musculus [10],21.5%
Oc1ccc(/N=N/c2ccc(Br)cc2)cc1,Activity,Saccharomyces cerevisiae,Toxic
same,inhibition,[34],2.1%
same,inhibition,[35],36.4%
same,inhibition,Mus musculus [10],100%
OC(Cn1cncn1)(Cn1cncn1)c1ccc(F)cc1F,inhibition,Mus musculus [3],5.9%
same,inhibition,[8],0%
same,inhibition,[9],9%
